System: Fibroblast
Experiment: Multiplex assay against human fibroblast
Format: toxicity, cell-based
How it was run: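 Imaging took place on a CQ1 microscope at 37°C and 5% CO2 once compound had been added to live cells stained at seeding with Hoechst33342, BioTracker Green Microtubule Cytoskeleton Dye, MitoTracker Red and Annexin V Alexa Fluor 680. CellPathfinder machine-learning gating classed cells as Hoechst high-intensity objects or normal cells, classed normal cells as having healthy, pyknosed or fragmented nuclei, and classed pyknosed cells as mitotic or apoptotic. Tubulin, mitochondrial-mass and membrane-permeability phenotypes are per cents of the healthy-nucleus cells.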

[1] = 12 h, 1 µM, compound concentration 1 uM, replicate 1
[2] = 12 h, 1 µM, compound concentration 1 uM, replicate 2
[3] = 12 h, 10 µM, compound concentration 10 uM, replicate 1
[4] = 12 h, 10 µM, compound concentration 10 uM, replicate 2
[5] = 24 h, 1 µM, compound concentration 1 uM, replicate 1
[6] = 24 h, 1 µM, compound concentration 1 uM, replicate 2
[7] = 24 h, 10 µM, compound concentration 10 uM, replicate 1
[8] = 24 h, 10 µM, compound concentration 10 uM, replicate 2
[9] = 48 h, 1 µM, compound concentration 1 uM, replicate 1
[10] = 48 h, 1 µM, compound concentration 1 uM, replicate 2
[11] = 48 h, 10 µM, compound concentration 10 uM, replicate 1
[12] = 48 h, 10 µM, compound concentration 10 uM, replicate 2

## CCCN1CCC[C@@H]2Cc3n[nH]cc3C[C@H]21.Cl [QUINPIROLE HYDROCHLORIDE]
[1]
  Population Apoptotic (%): 45%
  Population Fragmented Nuclei (%): 14%
  Population Healthy Nuclei (%): 65%
  Population Hoechst High Intensity Objects (%): 2%
  Population Membrane Permeable-Phenotype (%): 0%
  Population Mitochondria Different-Phenotype (%): 3%
  Population Mitotic Cells (%): 54%
  Population Normal (%): 97%
  Population Pyknosed Nuclei (%): 20%
  Population Tubulin-Different-Phenotype (%): 17%
  Total Cell Count: 156
[2]
  Population Apoptotic (%): 52%
  Population Fragmented Nuclei (%): 22%
  Population Healthy Nuclei (%): 60%
  Population Hoechst High Intensity Objects (%): 6%
  Population Membrane Permeable-Phenotype (%): 7%
  Population Mitochondria Different-Phenotype (%): 6%
  Population Mitotic Cells (%): 47%
  Population Normal (%): 93%
  Population Pyknosed Nuclei (%): 17%
  Population Tubulin-Different-Phenotype (%): 50%
  Total Cell Count: 139
[3]
  Population Apoptotic (%): 58%
  Population Fragmented Nuclei (%): 16%
  Population Healthy Nuclei (%): 68%
  Population Hoechst High Intensity Objects (%): 4%
  Population Membrane Permeable-Phenotype (%): 1%
  Population Mitochondria Different-Phenotype (%): 6%
  Population Mitotic Cells (%): 41%
  Population Normal (%): 95%
  Population Pyknosed Nuclei (%): 15%
  Population Tubulin-Different-Phenotype (%): 33%
  Total Cell Count: 115
[4]
  Population Apoptotic (%): 45%
  Population Fragmented Nuclei (%): 23%
  Population Healthy Nuclei (%): 59%
  Population Hoechst High Intensity Objects (%): 2%
  Population Membrane Permeable-Phenotype (%): 10%
  Population Mitotic Cells (%): 54%
  Population Normal (%): 97%
  Population Pyknosed Nuclei (%): 17%
  Population Tubulin-Different-Phenotype (%): 55%
  Total Cell Count: 184
[5]
  Population Apoptotic (%): 52%
  Population Fragmented Nuclei (%): 21%
  Population Healthy Nuclei (%): 64%
  Population Hoechst High Intensity Objects (%): 1%
  Population Membrane Permeable-Phenotype (%): 0%
  Population Mitochondria Different-Phenotype (%): 2%
  Population Mitotic Cells (%): 47%
  Population Normal (%): 98%
  Population Pyknosed Nuclei (%): 13%
  Population Tubulin-Different-Phenotype (%): 13%
  Total Cell Count: 172
[6]
  Population Apoptotic (%): 34%
  Population Fragmented Nuclei (%): 28%
  Population Healthy Nuclei (%): 53%
  Population Hoechst High Intensity Objects (%): 2%
  Population Membrane Permeable-Phenotype (%): 1%
  Population Mitochondria Different-Phenotype (%): 7%
  Population Mitotic Cells (%): 65%
  Population Pyknosed Nuclei (%): 17%
  Population Tubulin-Different-Phenotype (%): 41%
  Total Cell Count: 150
[7]
  Population Apoptotic (%): 75%
  Population Fragmented Nuclei (%): 22%
  Population Healthy Nuclei (%): 67%
  Population Hoechst High Intensity Objects (%): 2%
  Population Membrane Permeable-Phenotype (%): 0%
  Population Mitochondria Different-Phenotype (%): 7%
  Population Mitotic Cells (%): 25%
  Population Normal (%): 97%
  Population Pyknosed Nuclei (%): 10%
  Population Tubulin-Different-Phenotype (%): 32%
  Total Cell Count: 119
[8]
  Population Apoptotic (%): 55%
  Population Fragmented Nuclei (%): 38%
  Population Healthy Nuclei (%): 51%
  Population Hoechst High Intensity Objects (%): 1%
  Population Membrane Permeable-Phenotype (%): 7%
  Population Mitochondria Different-Phenotype (%): 3%
  Population Mitotic Cells (%): 45%
  Population Normal (%): 98%
  Population Pyknosed Nuclei (%): 9%
  Population Tubulin-Different-Phenotype (%): 39%
  Total Cell Count: 209
[9]
  Population Apoptotic (%): 68%
  Population Fragmented Nuclei (%): 23%
  Population Healthy Nuclei (%): 62%
  Population Hoechst High Intensity Objects (%): 3%
  Population Membrane Permeable-Phenotype (%): 0%
  Population Mitochondria Different-Phenotype (%): 3%
  Population Mitotic Cells (%): 32%
  Population Normal (%): 96%
  Population Pyknosed Nuclei (%): 14%
  Population Tubulin-Different-Phenotype (%): 21%
  Total Cell Count: 175
[10]
  Population Apoptotic (%): 38%
  Population Fragmented Nuclei (%): 37%
  Population Healthy Nuclei (%): 53%
  Population Hoechst High Intensity Objects (%): 1%
  Population Membrane Permeable-Phenotype (%): 8%
  Population Mitochondria Different-Phenotype (%): 4%
  Population Mitotic Cells (%): 61%
  Population Normal (%): 98%
  Population Pyknosed Nuclei (%): 8%
  Population Tubulin-Different-Phenotype (%): 42%
  Total Cell Count: 157
[11]
  Population Apoptotic (%): 53%
  Population Fragmented Nuclei (%): 23%
  Population Healthy Nuclei (%): 65%
  Population Hoechst High Intensity Objects (%): 1%
  Population Membrane Permeable-Phenotype (%): 2%
  Population Mitochondria Different-Phenotype (%): 6%
  Population Mitotic Cells (%): 46%
  Population Normal (%): 98%
  Population Pyknosed Nuclei (%): 11%
  Population Tubulin-Different-Phenotype (%): 31%
  Total Cell Count: 119
[12]
  Population Apoptotic (%): 46%
  Population Fragmented Nuclei (%): 43%
  Population Healthy Nuclei (%): 48%
  Population Hoechst High Intensity Objects (%): 3%
  Population Mitochondria Different-Phenotype (%): 4%
  Population Mitotic Cells (%): 53%
  Population Normal (%): 96%
  Population Pyknosed Nuclei (%): 8%
  Population Tubulin-Different-Phenotype (%): 48%
  Total Cell Count: 192

## CN1CCN2c3ncccc3Cc3ccccc3C2C1 (centres undefined) [MIRTAZAPINE]
[1]
  Population Apoptotic (%): 44%
  Population Fragmented Nuclei (%): 10%
  Population Healthy Nuclei (%): 77%
  Population Hoechst High Intensity Objects (%): 3%
  Population Membrane Permeable-Phenotype (%): 0%
  Population Mitochondria Different-Phenotype (%): 6%
  Population Mitotic Cells (%): 56%
  Population Normal (%): 96%
  Population Pyknosed Nuclei (%): 12%
  Population Tubulin-Different-Phenotype (%): 24%
  Total Cell Count: 213
[2]
  Population Apoptotic (%): 33%
  Population Fragmented Nuclei (%): 24%
  Population Healthy Nuclei (%): 47%
  Population Membrane Permeable-Phenotype (%): 4%
  Population Mitochondria Different-Phenotype (%): 5%
  Population Mitotic Cells (%): 66%
  Population Pyknosed Nuclei (%): 27%
  Population Tubulin-Different-Phenotype (%): 45%
  Total Cell Count: 156
[3]
  Population Apoptotic (%): 44%
  Population Fragmented Nuclei (%): 19%
  Population Healthy Nuclei (%): 69%
  Population Hoechst High Intensity Objects (%): 1%
  Population Membrane Permeable-Phenotype (%): 0%
  Population Mitochondria Different-Phenotype (%): 8%
  Population Mitotic Cells (%): 55%
  Population Normal (%): 98%
  Population Pyknosed Nuclei (%): 10%
  Population Tubulin-Different-Phenotype (%): 30%
  Total Cell Count: 168
[4]
  Population Apoptotic (%): 28%
  Population Fragmented Nuclei (%): 27%
  Population Healthy Nuclei (%): 40%
  Population Hoechst High Intensity Objects (%): 6%
  Population Membrane Permeable-Phenotype (%): 16%
  Population Mitochondria Different-Phenotype (%): 7%
  Population Mitotic Cells (%): 71%
  Population Normal (%): 93%
  Population Pyknosed Nuclei (%): 32%
  Population Tubulin-Different-Phenotype (%): 60%
  Total Cell Count: 140
[5]
  Population Apoptotic (%): 47%
  Population Fragmented Nuclei (%): 7%
  Population Healthy Nuclei (%): 82%
  Population Hoechst High Intensity Objects (%): 5%
  Population Membrane Permeable-Phenotype (%): 0%
  Population Mitochondria Different-Phenotype (%): 5%
  Population Mitotic Cells (%): 52%
  Population Normal (%): 94%
  Population Pyknosed Nuclei (%): 10%
  Population Tubulin-Different-Phenotype (%): 31%
  Total Cell Count: 201
[6]
  Population Apoptotic (%): 48%
  Population Fragmented Nuclei (%): 26%
  Population Healthy Nuclei (%): 50%
  Population Hoechst High Intensity Objects (%): 0%
  Population Membrane Permeable-Phenotype (%): 10%
  Population Mitochondria Different-Phenotype (%): 10%
  Population Mitotic Cells (%): 51%
  Population Normal (%): 99%
  Population Pyknosed Nuclei (%): 23%
  Population Tubulin-Different-Phenotype (%): 36%
  Total Cell Count: 153
[7]
  Population Apoptotic (%): 50%
  Population Fragmented Nuclei (%): 19%
  Population Healthy Nuclei (%): 72%
  Population Hoechst High Intensity Objects (%): 4%
  Population Membrane Permeable-Phenotype (%): 0%
  Population Mitochondria Different-Phenotype (%): 9%
  Population Mitotic Cells (%): 50%
  Population Normal (%): 95%
  Population Pyknosed Nuclei (%): 7%
  Population Tubulin-Different-Phenotype (%): 30%
  Total Cell Count: 186
[8]
  Population Apoptotic (%): 46%
  Population Fragmented Nuclei (%): 29%
  Population Healthy Nuclei (%): 46%
  Population Hoechst High Intensity Objects (%): 5%
  Population Membrane Permeable-Phenotype (%): 15%
  Population Mitochondria Different-Phenotype (%): 1%
  Population Mitotic Cells (%): 53%
  Population Normal (%): 94%
  Population Pyknosed Nuclei (%): 23%
  Population Tubulin-Different-Phenotype (%): 68%
  Total Cell Count: 136
[9]
  Population Apoptotic (%): 60%
  Population Fragmented Nuclei (%): 15%
  Population Healthy Nuclei (%): 73%
  Population Hoechst High Intensity Objects (%): 7%
  Population Membrane Permeable-Phenotype (%): 0%
  Population Mitochondria Different-Phenotype (%): 4%
  Population Mitotic Cells (%): 39%
  Population Normal (%): 92%
  Population Pyknosed Nuclei (%): 11%
  Population Tubulin-Different-Phenotype (%): 31%
  Total Cell Count: 213
[10]
  Population Apoptotic (%): 50%
  Population Fragmented Nuclei (%): 36%
  Population Healthy Nuclei (%): 45%
  Population Hoechst High Intensity Objects (%): 2%
  Population Membrane Permeable-Phenotype (%): 11%
  Population Mitochondria Different-Phenotype (%): 12%
  Population Mitotic Cells (%): 50%
  Population Normal (%): 97%
  Population Pyknosed Nuclei (%): 17%
  Population Tubulin-Different-Phenotype (%): 56%
  Total Cell Count: 161
[11]
  Population Apoptotic (%): 66%
  Population Fragmented Nuclei (%): 17%
  Population Healthy Nuclei (%): 73%
  Population Hoechst High Intensity Objects (%): 5%
  Population Membrane Permeable-Phenotype (%): 0%
  Population Mitochondria Different-Phenotype (%): 9%
  Population Mitotic Cells (%): 33%
  Population Normal (%): 94%
  Population Pyknosed Nuclei (%): 9%
  Population Tubulin-Different-Phenotype (%): 36%
  Total Cell Count: 176
[12]
  Population Apoptotic (%): 33%
  Population Fragmented Nuclei (%): 46%
  Population Healthy Nuclei (%): 41%
  Population Hoechst High Intensity Objects (%): 2%
  Population Membrane Permeable-Phenotype (%): 8%
  Population Mitochondria Different-Phenotype (%): 2%
  Population Mitotic Cells (%): 66%
  Population Normal (%): 97%
  Population Pyknosed Nuclei (%): 12%
  Population Tubulin-Different-Phenotype (%): 60%
  Total Cell Count: 120
